In brackets after ≈: the same amount, converted by molar mass.
Assays:
Streptococcus pneumoniae [1] = assay: Antimicrobial activity against Streptococcus pneumoniae R6 transformants with parC S79Y mutation in presence of reserpine
Streptococcus pneumoniae [2] = assay: Antimicrobial activity against Streptococcus pneumoniae R6 transformants with parC D83Y mutation; type: functional
How it was run: (§1)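 MIC by Etest on tryptic soy agar with 5% sheep blood, incubated overnight at 35°C, or by serial dilution in Mueller-Hinton broth with 5% horse blood per CLSI protocols. Each assay was run twice. Strains were R6 or R6 transformed with QRDR alleles from levofloxacin-resistant clinical isolates, with mutations confirmed by PCR sequencing.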

Streptococcus pneumoniae [3] = assay: Antimicrobial activity against Streptococcus pneumoniae R6 transformants with parC S79F and gyrA S81Y mutation; type: functional; how it was run: as §1
Streptococcus pneumoniae [4] = assay: Antimicrobial activity against Streptococcus pneumoniae R6 transformants with parC D83Y and gyrA S81Y mutation; type: functional; how it was run: as §1
Streptococcus pneumoniae [5] = assay: Antimicrobial activity agaisnt Streptococcus pneumoniae R6 transformants with parC S79F and gyrA E85K mutation; type: functional; how it was run: as §1
Streptococcus pneumoniae [6] = assay: Antimicrobial activity against Streptococcus pneumoniae R6 transformants with gyrA S81Y mutation in presence of reserpine
Streptococcus pneumoniae [7] = assay: Antimicrobial activity against Streptococcus pneumoniae R6 transformants with parC S79Y and gyrA E85K mutation; type: functional; how it was run: as §1
Streptococcus pneumoniae [8] = assay: Antimicrobial activity against Streptococcus pneumoniae R6 transformants with parE D435N mutation in presence of reserpine
Streptococcus pneumoniae [9] = assay: Antimicrobial activity against Streptococcus pneumoniae R6 transformants with parE D435N and gyrA S81F mutation; type: functional; how it was run: as §1
Streptococcus pneumoniae [10] = assay: Antimicrobial activity against Streptococcus pneumoniae R6 transformants with parC S79F and gyrA S81F mutation; type: functional; how it was run: as §1
Streptococcus pneumoniae [11] = assay: Antimicrobial activity against Streptococcus pneumoniae R6 transformants with parC S79F and gyrA S81Y mutation in presence of reserpine
Streptococcus pneumoniae [12] = assay: Antimicrobial activity against Streptococcus pneumoniae R6 transformants with parC S79Y and gyrA E85K mutation in presence of reserpine
Streptococcus pneumoniae [13] = assay: Antimicrobial activity against Streptococcus pneumoniae R6 transformants with parC D83Y and gyrA E85K mutation; type: functional; how it was run: as §1
Streptococcus pneumoniae [14] = assay: Antimicrobial activity against Streptococcus pneumoniae R6 transformants with parC D83Y and gyrA S81F mutation; type: functional; how it was run: as §1
Streptococcus pneumoniae [15] = assay: Antimicrobial activity against Streptococcus pneumoniae R6 transformants with parC S79Y and gyrA S81F mutation in presence of reserpine
Streptococcus pneumoniae [16] = assay: Antimicrobial activity against Streptococcus pneumoniae R6 transformants with parC S79F and gyrA E85K mutation in presence of reserpine
Streptococcus pneumoniae [17] = assay: Antimicrobial activity against Streptococcus pneumoniae R6 transformants with parE D435N and gyrA E85K mutation; type: functional; how it was run: as §1
Streptococcus pneumoniae [18] = assay: Antimicrobial activity against Streptococcus pneumoniae R6 transformants with gyrA S81F mutation in presence of reserpine
Streptococcus pneumoniae [19] = assay: Antimicrobial activity against Streptococcus pneumoniae R6 transformants with parE D435N and gyrA E85K mutation in presence of reserpine
Streptococcus pneumoniae [20] = assay: Antimicrobial activity against Streptococcus pneumoniae R6 transformants with parE D435N and gyrA S81Y mutation; type: functional; how it was run: as §1
Streptococcus pneumoniae [21] = assay: Antimicrobial activity against Streptococcus pneumoniae R6 transformants with parC D83Y and gyrA S81Y mutation in presence of reserpine
Streptococcus pneumoniae [22] = assay: Antimicrobial activity against Streptococcus pneumoniae R6 transformants with parE D435N and gyrA S81F mutation in presence of reserpine
Streptococcus pneumoniae [23] = assay: Antimicrobial activity against Streptococcus pneumoniae R6 transformants with parC D83Y mutation in presence of reserpine
Streptococcus pneumoniae [24] = assay: Antimicrobial activity against Streptococcus pneumoniae R6 transformants with gyrA S81F mutation; type: functional; how it was run: as §1
Streptococcus pneumoniae [25] = assay: Antimicrobial activity against Streptococcus pneumoniae R6 transformants with parC D83Y and gyrA E85K mutation in presence of reserpine
Streptococcus pneumoniae [26] = assay: Antimicrobial activity against Streptococcus pneumoniae R6 transformants with gyrA S81Y mutation; type: functional; how it was run: as §1
Streptococcus pneumoniae [27] = assay: Antimicrobial activity against Streptococcus pneumoniae R6 transformants with parE D435N and gyrA S81Y mutation in presence of reserpine
Streptococcus pneumoniae [28] = assay: Antimicrobial activity agaisnt Streptococcus pneumoniae R6 transformants with parC D83Y and gyrA S81F mutation in presence of reserpine
Streptococcus pneumoniae [29] = assay: Antimicrobial activity against Streptococcus pneumoniae R6 transformants with parC S79Y and gyrA S81F mutation; type: functional; how it was run: as §1
Streptococcus pneumoniae [30] = assay: Antimicrobial activity against Streptococcus pneumoniae R6 transformants with parC S79F and gyrA S81F mutation in presence of reserpine
Streptococcus pneumoniae [31] = assay: Antimicrobial activity against Streptococcus pneumoniae R6 transformants with parC S79F mutation in presence of reserpine
Streptococcus pneumoniae [32] = assay: Antimicrobial activity against Streptococcus pneumoniae R6 transformants with parC S79F mutation; type: functional; how it was run: as §1
Streptococcus pneumoniae [33] = assay: Antimicrobial activity against Streptococcus pneumoniae R6 transformants with parE D435N mutation; type: functional; how it was run: as §1
Streptococcus pneumoniae [34] = assay: Antimicrobial activity agaisnt Streptococcus pneumoniae R6 transformants with parC S79Y mutation; type: functional; how it was run: as §1
Streptococcus pneumoniae [35] = assay: Antimicrobial activity against Streptococcus pneumoniae R6; type: functional; how it was run: as §1
Streptococcus pneumoniae [36] = assay: Antimicrobial activity against Streptococcus pneumoniae R6 transformants with gyrA E85K mutation; type: functional; how it was run: as §1

Compound | MIC (Streptococcus pneumoniae [2]) [µg/mL] | MIC (Streptococcus pneumoniae [3]) [µg/mL] | MIC (Streptococcus pneumoniae [4]) [µg/mL] | MIC (Streptococcus pneumoniae [5]) [µg/mL] | MIC (Streptococcus pneumoniae [7]) [µg/mL] | MIC (Streptococcus pneumoniae [9]) [µg/mL] | MIC (Streptococcus pneumoniae [10]) [µg/mL] | MIC (Streptococcus pneumoniae [13]) [µg/mL] | MIC (Streptococcus pneumoniae [14]) [µg/mL] | MIC (Streptococcus pneumoniae [17]) [µg/mL] | MIC (Streptococcus pneumoniae [20]) [µg/mL] | MIC (Streptococcus pneumoniae [24]) [µg/mL] | MIC (Streptococcus pneumoniae [26]) [µg/mL] | MIC (Streptococcus pneumoniae [29]) [µg/mL] | MIC (Streptococcus pneumoniae [32]) [µg/mL] | MIC (Streptococcus pneumoniae [33]) [µg/mL] | MIC (Streptococcus pneumoniae [34]) [µg/mL] | MIC (Streptococcus pneumoniae [35]) [µg/mL] | MIC (Streptococcus pneumoniae [36]) [µg/mL] | further results
O=C(O)c1cn(C2CC2)c2cc(N3CCNCC3)c(F)cc2c1=O [CIPROFLOXACIN] | 3 (≈ 9.05 µM) | 64 (≈ 193 µM) | 64 (≈ 193 µM) | 32 (≈ 96.6 µM) | 64 (≈ 193 µM) | 32 (≈ 96.6 µM) | 64 (≈ 193 µM) | 64 (≈ 193 µM) | 32 (≈ 96.6 µM) | < 4 | 64 (≈ 193 µM) | 1 (≈ 3.02 µM) | 2 (≈ 6.04 µM) | 64 (≈ 193 µM) | – | – | – | – | – | MIC (Streptococcus pneumoniae [1]): 2 µg/mL; MIC (Streptococcus pneumoniae [6]): 2 µg/mL; MIC (Streptococcus pneumoniae [8]): 2 µg/mL; MIC (Streptococcus pneumoniae [11]): 32 µg/mL; MIC (Streptococcus pneumoniae [12]): 32 µg/mL; MIC (Streptococcus pneumoniae [15]): 32 µg/mL; MIC (Streptococcus pneumoniae [16]): 32 µg/mL; MIC (Streptococcus pneumoniae [18]): 1 µg/mL; MIC (Streptococcus pneumoniae [19]): < 4 µg/mL; MIC (Streptococcus pneumoniae [21]): 32 µg/mL; MIC (Streptococcus pneumoniae [22]): 16 µg/mL; MIC (Streptococcus pneumoniae [23]): 2 µg/mL; MIC (Streptococcus pneumoniae [25]): 32 µg/mL; MIC (Streptococcus pneumoniae [27]): 32 µg/mL; MIC (Streptococcus pneumoniae [28]): 8 µg/mL; MIC (Streptococcus pneumoniae [30]): 32 µg/mL; MIC (Streptococcus pneumoniae [31]): 2 µg/mL
COc1c(N2CCNC(C)C2)c(F)cc2c(=O)c(C(=O)O)cn(C3CC3)c12 (centres undefined) [GATIFLOXACIN] | 0.12 (≈ 0.32 µM) | ≥ 4 | ≥ 4 | ≥ 4 | ≥ 4 | 2 (≈ 5.33 µM) | ≥ 4 | 2 (≈ 5.33 µM) | 4 (≈ 10.7 µM) | 0.25 (≈ 0.666 µM) | ≥ 4 | 0.25 (≈ 0.666 µM) | 0.25 (≈ 0.666 µM) | ≥ 4 | 0.12 (≈ 0.32 µM) | 0.12 (≈ 0.32 µM) | 0.12 (≈ 0.32 µM) | 0.12 (≈ 0.32 µM) | 0.25 (≈ 0.666 µM) | –
CO/N=C1\CN(c2nc3c(cc2F)c(=O)c(C(=O)O)cn3C2CC2)CC1CN (centres undefined) [GEMIFLOXACIN] | 0.06 (≈ 0.154 µM) | 0.5 (≈ 1.28 µM) | 0.25 (≈ 0.642 µM) | 1 (≈ 2.57 µM) | 1 (≈ 2.57 µM) | 0.25 (≈ 0.642 µM) | 0.5 (≈ 1.28 µM) | 0.5 (≈ 1.28 µM) | 0.12 (≈ 0.308 µM) | < 0.06 | 0.25 (≈ 0.642 µM) | 0.12 (≈ 0.308 µM) | 0.12 (≈ 0.308 µM) | 1 (≈ 2.57 µM) | 0.06 (≈ 0.154 µM) | 0.06 (≈ 0.154 µM) | 0.06 (≈ 0.154 µM) | 0.03 (≈ 0.077 µM) | 0.06 (≈ 0.154 µM) | –
C[C@H]1COc2c(N3CCN(C)CC3)c(F)cc3c(=O)c(C(=O)O)cn1c23.C[C@H]1COc2c(N3CCN(C)CC3)c(F)cc3c(=O)c(C(=O)O)cn1c23.O [LEVOFLOXACIN] | – | > 32 | > 32 | > 32 | > 32 | > 32 | > 32 | > 32 | > 32 | – | > 32 | – | 3 | > 32 | – | – | – | – | – | –
COc1c(N2C[C@@H]3CCCN[C@@H]3C2)c(F)cc2c(=O)c(C(=O)O)cn(C3CC3)c12 [MOXIFLOXACIN] | – | 4 (≈ 9.96 µM) | 4 (≈ 9.96 µM) | 8 (≈ 19.9 µM) | 8 (≈ 19.9 µM) | 4 (≈ 9.96 µM) | 8 (≈ 19.9 µM) | 4 (≈ 9.96 µM) | 4 (≈ 9.96 µM) | 0.5 (≈ 1.25 µM) | 4 (≈ 9.96 µM) | 0.5 (≈ 1.25 µM) | > 0.5 | 8 (≈ 19.9 µM) | – | – | – | – | 0.25 (≈ 0.623 µM) | –

Source: ChEMBL document CHEMBL1142188, “Fitness costs of fluoroquinolone resistance in Streptococcus pneumoniae” (2007)
